{
  "source": "ChEMBL document CHEMBL4689842",
  "about": "“EUbOPEN Chemogenomics Library wave 1” (2021)",
  "tested_on": "U2OS",
  "experiment": "Multiplex assay against U2OS",
  "type": "toxicity, cell-based",
  "conditions": "human",
  "method_in_brief": "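Cells were classed with CellPathfinder machine-learning gating, first as Hoechst high-intensity objects or normal cells, then (normal cells) as healthy, pyknosed or fragmented nuclei, and finally (pyknosed cells) as mitotic or apoptotic. Staining of live cells at seeding used Hoechst33342, BioTracker Green Microtubule Cytoskeleton Dye, MitoTracker Red and Annexin V Alexa Fluor 680, with imaging on a CQ1 microscope at 37°C and 5% CO2 after compound addition. Tubulin, mitochondrial-mass and membrane-permeability phenotypes are per cents of healthy-nucleus cells.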",
  "key": {"[1]": {"conditions": "12 h, 1 µM, compound concentration 1 uM, replicate 1"}, "[2]": {"conditions": "12 h, 1 µM, compound concentration 1 uM, replicate 2"}, "[3]": {"conditions": "12 h, 10 µM, compound concentration 10 uM, replicate 1"}, "[4]": {"conditions": "12 h, 10 µM, compound concentration 10 uM, replicate 2"}, "[5]": {"conditions": "24 h, 1 µM, compound concentration 1 uM, replicate 1"}, "[6]": {"conditions": "24 h, 1 µM, compound concentration 1 uM, replicate 2"}, "[7]": {"conditions": "24 h, 10 µM, compound concentration 10 uM, replicate 1"}},
  "data": [
    {"smiles": "CCCc1cc(C)[nH]c(=O)c1CNC(=O)c1cc(-c2ccc(N3CCN(C(C)C)CC3)nc2)cc2c1cnn2C(C)C", "values": [
      {"measurement": "Population Apoptotic (%)", "setting": "[1]", "value": 64, "unit": "%"},
      {"measurement": "Population Fragmented Nuclei (%)", "setting": "[1]", "value": 21, "unit": "%"},
      {"measurement": "Population Healthy Nuclei (%)", "setting": "[1]", "value": 53, "unit": "%"},
      {"measurement": "Population Hoechst High Intensity Objects (%)", "setting": "[1]", "value": 15, "unit": "%"},
      {"measurement": "Population Membrane Permeable-Phenotype (%)", "setting": "[1]", "value": 13, "unit": "%"},
      {"measurement": "Population Mitochondria Different-Phenotype (%)", "setting": "[1]", "value": 81, "unit": "%"},
      {"measurement": "Population Mitotic Cells (%)", "setting": "[1]", "value": 35, "unit": "%"},
      {"measurement": "Population Normal (%)", "setting": "[1]", "value": 84, "unit": "%"},
      {"measurement": "Population Pyknosed Nuclei (%)", "setting": "[1]", "value": 24, "unit": "%"},
      {"measurement": "Population Tubulin-Different-Phenotype (%)", "setting": "[1]", "value": 81, "unit": "%"},
      {"measurement": "Total Cell Count", "setting": "[1]", "value": 124},
      {"measurement": "Population Apoptotic (%)", "setting": "[2]", "value": 20, "unit": "%"},
      {"measurement": "Population Fragmented Nuclei (%)", "setting": "[2]", "value": 19, "unit": "%"},
      {"measurement": "Population Healthy Nuclei (%)", "setting": "[2]", "value": 70, "unit": "%"},
      {"measurement": "Population Hoechst High Intensity Objects (%)", "setting": "[2]", "value": 10, "unit": "%"},
      {"measurement": "Population Membrane Permeable-Phenotype (%)", "setting": "[2]", "value": 8, "unit": "%"},
      {"measurement": "Population Mitochondria Different-Phenotype (%)", "setting": "[2]", "value": 91, "unit": "%"},
      {"measurement": "Population Mitotic Cells (%)", "setting": "[2]", "value": 80, "unit": "%"},
      {"measurement": "Population Normal (%)", "setting": "[2]", "value": 89, "unit": "%"},
      {"measurement": "Population Pyknosed Nuclei (%)", "setting": "[2]", "value": 9, "unit": "%"},
      {"measurement": "Population Tubulin-Different-Phenotype (%)", "setting": "[2]", "value": 94, "unit": "%"},
      {"measurement": "Total Cell Count", "setting": "[2]", "value": 56},
      {"measurement": "Population Apoptotic (%)", "setting": "[3]", "value": 70, "unit": "%"},
      {"measurement": "Population Fragmented Nuclei (%)", "setting": "[3]", "value": 24, "unit": "%"},
      {"measurement": "Population Healthy Nuclei (%)", "setting": "[3]", "value": 49, "unit": "%"},
      {"measurement": "Population Hoechst High Intensity Objects (%)", "setting": "[3]", "value": 8, "unit": "%"},
      {"measurement": "Population Membrane Permeable-Phenotype (%)", "setting": "[3]", "value": 64, "unit": "%"},
      {"measurement": "Population Mitotic Cells (%)", "setting": "[3]", "value": 29, "unit": "%"},
      {"measurement": "Population Normal (%)", "setting": "[3]", "value": 91, "unit": "%"},
      {"measurement": "Population Pyknosed Nuclei (%)", "setting": "[3]", "value": 26, "unit": "%"},
      {"measurement": "Population Tubulin-Different-Phenotype (%)", "setting": "[3]", "value": 98, "unit": "%"},
      {"measurement": "Total Cell Count", "setting": "[3]", "value": 82},
      {"measurement": "Population Apoptotic (%)", "setting": "[4]", "value": 85, "unit": "%"},
      {"measurement": "Population Fragmented Nuclei (%)", "setting": "[4]", "value": 13, "unit": "%"},
      {"measurement": "Population Healthy Nuclei (%)", "setting": "[4]", "value": 47, "unit": "%"},
      {"measurement": "Population Hoechst High Intensity Objects (%)", "setting": "[4]", "value": 5, "unit": "%"},
      {"measurement": "Population Membrane Permeable-Phenotype (%)", "setting": "[4]", "value": 79, "unit": "%"},
      {"measurement": "Population Mitochondria Different-Phenotype (%)", "setting": "[4]", "value": 100, "unit": "%"},
      {"measurement": "Population Mitotic Cells (%)", "setting": "[4]", "value": 14, "unit": "%"},
      {"measurement": "Population Normal (%)", "setting": "[4]", "value": 94, "unit": "%"},
      {"measurement": "Population Pyknosed Nuclei (%)", "setting": "[4]", "value": 38, "unit": "%"},
      {"measurement": "Population Tubulin-Different-Phenotype (%)", "setting": "[4]", "value": 100, "unit": "%"},
      {"measurement": "Total Cell Count", "setting": "[4]", "value": 57},
      {"measurement": "Population Apoptotic (%)", "setting": "[5]", "value": 71, "unit": "%"},
      {"measurement": "Population Fragmented Nuclei (%)", "setting": "[5]", "value": 18, "unit": "%"},
      {"measurement": "Population Healthy Nuclei (%)", "setting": "[5]", "value": 60, "unit": "%"},
      {"measurement": "Population Hoechst High Intensity Objects (%)", "setting": "[5]", "value": 13, "unit": "%"},
      {"measurement": "Population Membrane Permeable-Phenotype (%)", "setting": "[5]", "value": 20, "unit": "%"},
      {"measurement": "Population Mitochondria Different-Phenotype (%)", "setting": "[5]", "value": 89, "unit": "%"},
      {"measurement": "Population Mitotic Cells (%)", "setting": "[5]", "value": 28, "unit": "%"},
      {"measurement": "Population Normal (%)", "setting": "[5]", "value": 86, "unit": "%"},
      {"measurement": "Population Pyknosed Nuclei (%)", "setting": "[5]", "value": 21, "unit": "%"},
      {"measurement": "Population Tubulin-Different-Phenotype (%)", "setting": "[5]", "value": 79, "unit": "%"},
      {"measurement": "Total Cell Count", "setting": "[5]", "value": 132},
      {"measurement": "Population Apoptotic (%)", "setting": "[6]", "value": 33, "unit": "%"},
      {"measurement": "Population Fragmented Nuclei (%)", "setting": "[6]", "value": 20, "unit": "%"},
      {"measurement": "Population Healthy Nuclei (%)", "setting": "[6]", "value": 51, "unit": "%"},
      {"measurement": "Population Hoechst High Intensity Objects (%)", "setting": "[6]", "value": 10, "unit": "%"},
      {"measurement": "Population Membrane Permeable-Phenotype (%)", "setting": "[6]", "value": 10, "unit": "%"},
      {"measurement": "Population Mitochondria Different-Phenotype (%)", "setting": "[6]", "value": 78, "unit": "%"},
      {"measurement": "Population Mitotic Cells (%)", "setting": "[6]", "value": 66, "unit": "%"},
      {"measurement": "Population Normal (%)", "setting": "[6]", "value": 90, "unit": "%"},
      {"measurement": "Population Pyknosed Nuclei (%)", "setting": "[6]", "value": 27, "unit": "%"},
      {"measurement": "Population Tubulin-Different-Phenotype (%)", "setting": "[6]", "value": 82, "unit": "%"},
      {"measurement": "Total Cell Count", "setting": "[6]", "value": 53},
      {"measurement": "Population Apoptotic (%)", "setting": "[7]", "value": 88, "unit": "%"},
      {"measurement": "Population Fragmented Nuclei (%)", "setting": "[7]", "value": 23, "unit": "%"}
    ]}
  ]
}
